We go through ten molecules from PubChem BioAssay.

Test [1] is described as follows: inhibitors of TNFa-induced NFkB p65 translocation, primary screen, imaging, HUVEC, MLSMR starter and 10KST1 sets (AID 438;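 active = inhibition above 20% together with a positive visual image hit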;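 note: compound added about 3h40 before a 20 min TNFalpha stimulation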;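 for inhibition: signal is the nuclear over cytoplasmic p65 intensity ratio per well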). Particulars: HUVEC TNFa-induced p65 nuclear translocation; cell count: measured here: nuclei count (cytotoxicity indicator), at 2.08 µM unless noted; inhibition: at 2 µM, stronger effect = higher value unless noted.
A short description of test [2]: inhibitors of mutant huntingtin aggregation, primary screen, imaging, exon1htt(103Q)mCFP cells, high-content imaging (AID 483;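 active = visual image review flags a hit and inhibition of aggregation exceeds 20%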;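 note: compound exposure lasted 3 days before fixation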;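 for nuclei count: percent of the per-plate median nuclei count of sample wells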). Particulars: exon1htt(103Q)mCFP cell line, aggregate imaging, at 2 µM; inhibition of aggregation: stronger effect = higher value; nuclei count: measured here: cell count, toxicity.
A short description of test [3]: inhibitors of E-selectin induction by TNFa, primary screen, imaging, HUVEC, immunofluorescence, MLSMR starter and 10KST1 sets (AID 487).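 For inhibition: signal is fraction of cell area covered by stained E-selectin grains.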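 For nuclei count: 100% = median nuclei count of all wells on the same plate.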 Particulars: HUVEC TNFalpha-induced E-selectin immunofluorescence imaging, at 2 µM; inhibition: stronger effect = higher value; nuclei count: measured here: cell number, toxicity.
In test [4] the target is Voltage-gated potassium channel subunit beta-2 (Rattus norvegicus) (UniProt P62483). Put plainly: KvBeta enzyme negative modulators, primary screen, biochemical, NADPH fluorescence (AID 622;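 active = fluorescence slope higher than the sample average by over 3 SD, cut at about -0.22 in these data, passing the limit was not always enough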;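 note: slope of raw intensity against log time taken from 70 to 1610 s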). Particulars: recombinant KvBeta, 4-cyanobenzaldehyde reduction, at 10 µM, stronger effect = higher value.
The target is the same in test [5]. Nature of the test: KvBeta positive modulators, primary screen, biochemical, NADPH fluorescence (AID 623;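 active = NADPH fluorescence slope more negative than the mean of all samples by about 3 SD, 99.7% confidence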;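 note: fluorescence intensity change per second fitted from 20 to 320 s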). Particulars: Recombinant KvBeta, NADPH fluorescence decrease slope, 10 min; at 10 µM; stronger effect = lower value.
The target of test [6] is Alpha-2C adrenergic receptor (Homo sapiens) (UniProt P18825). Put plainly: modulators of alpha2C/GIRK thallium flux, primary screen, cell-based, HEK293 alpha2C/GIRK1/2 (AID 624;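 active = fluorescence slope after compound addition differing from the mean of all screened samples at 99.7% confidence, in either direction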;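 note: slope of fluorescence ratio to pre-addition baseline per second over 15 to 24 s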). Particulars: thallium flux BTC fluorescence, at 10 µM, actives lie on both sides.
Test [7] is described as follows: inhibitors of larval lipid processing in zebrafish, primary screen, whole organism, PED6 fluorescence, gall bladder and intestine (AID 686;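 active = a full or partial loss of lipid-probe fluorescence in the fish gall bladder, intestine or both, judged by eye; inactive = no fluorescence loss, or compound toxic to the fish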;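 note: larvae 5 to 7 days old with five fish per well; signal comes from phospholipase A2 cleavage of quenched PED6 carried via bile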). Particulars: Zebrafish larvae PED6 lipid processing, fluorescence scoring. The method, boiled down: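 System: live zebrafish larvae aged 5-7 days, whole organism; measure: graded gall bladder and intestinal fluorescence inhibition per well; incubation: overnight exposure; reagent: ingested quenched lipid PED6 at 100 nM; signal: By-eye fluorescence microscopy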

Test [8] is described as follows: inhibitors of Sendai virus-induced IRF3 signaling, primary screen, TLR/RLR signaling modifier project, cell-based, Sendai virus stimulus, luciferase, 10K MLSCN set (AID 602276;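 active = inhibition at or above 50% at 10 µM; inactive = inhibition below 50%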;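 note: firefly luciferase from ISG56 promoter only with Renilla not read in this screen; 0% = Sendai virus plus DMSO and 100% = medium plus DMSO without virus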). Particulars: HEK293 RL24 IRF3 luciferase reporter, at 10 µM, stronger effect = higher value. (In a reporter assay the amount or activity of a reporter protein is the signal.)
Test [9] in a line: inhibitors of poly I:C-induced TLR3 signaling, primary screen, cell-based, poly I:C stimulus, luciferase, 10K MLSCN set (AID 602277;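 active = inhibition of the reporter signal at or above 50%; inactive = inhibition below 50%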). Particulars: HEK293-TLR3 RL24 IRF3 luciferase reporter, at 10 µM, stronger effect = higher value.
Test [10] has as its target Muscarinic acetylcholine receptor M4 (Homo sapiens) (UniProt P08173). Put plainly: compounds altering M4/GIRK thallium flux, either direction, primary screen, M4 allosteric agonist project, cell-based, HEK293 M4/GIRK, BTC-AM (AID 625;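 active = fluorescence slope after compound addition differing from the mean of all tested samples at 99.7% confidence, mostly higher but some lower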;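 note: thallium influx through GIRK channels coupled to M4 in HEK293 cells with BTC-AM dye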). Particulars: at 10 µM, actives lie on both sides. The method, boiled down:
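Material: M4/GIRK1/GIRK2 stable HEK293 cell line. Medium: pH 7.3 thallium assay buffer. Dosing: single compound concentration, 10 µM final. Schedule: 1 h dye loading, 2 min kinetic read. Measured by: kinetic fluorescence with BTC-AM dye. Read-out: post-addition slope, 15–24 s, of baseline-normalized fluorescence. Benchmarks: carbachol and DMSO controls.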

The source made the active and inactive calls.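 Rule for the calls, unless noted: active = visually confirmed hit in the image check and inhibition above 20%; inconclusive = visually confirmed hit but inhibition not above 20%; inactive = no visual hit in the image check.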

Voltage-gated potassium channel subunit beta-2 (Rattus norvegicus), sequence (P62483 whole entry, looked up): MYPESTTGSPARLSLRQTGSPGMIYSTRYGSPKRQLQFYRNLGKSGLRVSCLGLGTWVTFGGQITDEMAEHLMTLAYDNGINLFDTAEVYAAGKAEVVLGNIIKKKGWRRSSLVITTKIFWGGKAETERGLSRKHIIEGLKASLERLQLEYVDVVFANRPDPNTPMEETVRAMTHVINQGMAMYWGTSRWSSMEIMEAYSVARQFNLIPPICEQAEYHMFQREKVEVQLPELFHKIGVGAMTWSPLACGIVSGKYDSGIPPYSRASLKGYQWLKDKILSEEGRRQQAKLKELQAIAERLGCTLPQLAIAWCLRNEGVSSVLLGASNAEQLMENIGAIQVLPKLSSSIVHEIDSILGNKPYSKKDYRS
Alpha-2C adrenergic receptor (Homo sapiens), sequence (P18825 whole entry, looked up): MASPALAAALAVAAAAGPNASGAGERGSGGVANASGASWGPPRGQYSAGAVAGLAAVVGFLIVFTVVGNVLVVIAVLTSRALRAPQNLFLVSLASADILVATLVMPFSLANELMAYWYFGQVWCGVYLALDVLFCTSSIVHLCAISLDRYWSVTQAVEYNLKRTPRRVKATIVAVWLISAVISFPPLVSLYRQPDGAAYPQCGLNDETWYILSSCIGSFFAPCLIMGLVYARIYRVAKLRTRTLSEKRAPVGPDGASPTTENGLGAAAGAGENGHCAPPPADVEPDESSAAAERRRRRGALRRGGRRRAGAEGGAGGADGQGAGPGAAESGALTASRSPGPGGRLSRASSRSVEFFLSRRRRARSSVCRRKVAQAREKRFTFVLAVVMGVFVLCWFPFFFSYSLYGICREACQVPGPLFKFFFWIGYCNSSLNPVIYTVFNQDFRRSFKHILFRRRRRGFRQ
Muscarinic acetylcholine receptor M4 (Homo sapiens), sequence (P08173 whole entry, looked up): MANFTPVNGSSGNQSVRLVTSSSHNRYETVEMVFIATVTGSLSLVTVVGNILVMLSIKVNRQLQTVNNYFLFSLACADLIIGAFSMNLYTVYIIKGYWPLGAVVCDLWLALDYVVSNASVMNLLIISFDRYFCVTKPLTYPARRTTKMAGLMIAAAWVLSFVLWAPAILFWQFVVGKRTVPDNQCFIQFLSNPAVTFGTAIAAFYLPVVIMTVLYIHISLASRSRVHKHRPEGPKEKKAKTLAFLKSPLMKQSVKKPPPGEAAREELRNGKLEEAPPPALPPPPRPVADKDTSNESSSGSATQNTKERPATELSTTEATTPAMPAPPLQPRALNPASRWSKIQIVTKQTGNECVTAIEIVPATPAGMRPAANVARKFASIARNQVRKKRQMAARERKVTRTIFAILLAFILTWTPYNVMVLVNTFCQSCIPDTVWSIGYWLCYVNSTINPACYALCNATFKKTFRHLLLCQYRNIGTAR

On to `O=C(C1CCCN(c2nnc(-n3cccc3)s2)C1)N1CCC2(CC1)OCCO2` (centres undefined), for which, in [1], the cell count is 597. For the same molecule, the inhibition (in general, the change of the read-out against control, counted positive when it falls) in [1] was -2.2% (inactive); in test [3], 8.1% (inactive); in test [8] it was -2.39% (inactive); in test [9] it was -5.8% (inactive). Moreover, the inhibition of aggregation in [2] is 1.5% (inactive). For the same molecule, the nuclei count was 115% in [2] and 92.8% in [3]. In addition, the fluorescence slope in test [4] was -0.388 (inactive). The NADPH fluorescence slope in [5] is -4.5e-05 (inactive). Moreover, the slope in test [6] was 0.00502 (inactive). Further, the outcome in test [7] was inactive.

Take `O=c1[nH]c(=O)n(Cc2ccccc2)c(O)c1C=NCCCO`: the cell count in test [1] was determined as 414. The inhibition was -6.5% (inactive) in test [1], -59% (inactive) in test [3], 16.7% (inactive) in [8] and 16.9% (inactive) in [9]. Moreover, the inhibition of aggregation in test [2] is 24.4% (inactive). In addition, the nuclei count in test [2] was determined as 90.8%; in test [3] it was 128%. The fluorescence slope in [4] is -0.52 (inactive); in [10], 0.00467 (inactive). In addition, the NADPH fluorescence slope in test [5] is -3e-05 (inactive).

Turning to `CCC(C)NC(=O)c1c(N)n(CC2CCCO2)c2nc3ccccc3nc12` (centres undefined), the cell count in test [1] amounted to 603. Moreover, the inhibition in test [1] is -1.4% (inactive); in test [3], -13.3% (inactive); in [8], 14.8% (inactive); in test [9], 17.6% (inactive). Moreover, the inhibition of aggregation in [2] is -0.7% (inactive). Moreover, the nuclei count in test [2] was 80.9%; in test [3], 128%. Also, the figures for the fluorescence slope in test [4] and in test [10] were -0.058 (active) and 0.00598 (inactive), respectively. The NADPH fluorescence slope in [5] was 1.6e-05 (inactive).

Turning to `C=CCOC(=O)COc1cc(C)cc2oc(=O)c3c(c12)CCC3`, in test [1], the cell count is 609. The inhibition in test [1] is 6% (inactive); in test [3], 75.7% (active); in [8], -1.05% (inactive); in [9] it was 99.1% (active). For the same molecule, in test [2], the inhibition of aggregation is 20.1% (inactive). The nuclei count was 85.8% in test [2] and 49.1% in test [3]. For the same molecule, in test [4], the fluorescence slope is -0.254 (inactive). In addition, the NADPH fluorescence slope in test [5] is -4.4e-05 (inactive). In addition, the slope in test [6] was 0.00532 (inactive). Also, in [7], the outcome was inactive.

For `O=C(Cn1cc(C(=O)c2ccccc2)c2ccccc21)NCc1ccco1`, the cell count in test [1] stood at 229. Moreover, the inhibition in test [1] was -1.4% (inactive); in test [3] it was -0.3% (inactive); in test [8], -5.96% (inactive); in test [9], -16.8% (inactive). Moreover, the inhibition of aggregation in test [2] was 3.1% (inactive). Besides, the nuclei count in [2] was 89.8%; in test [3] it was 103%. Also, the fluorescence slope in [4] is -0.567 (inactive); in test [10] it was 0.00474 (inactive). For the same molecule, in test [5], the NADPH fluorescence slope was -1.5e-05 (inactive).

`COc1ccccc1CN1CCN(C(=O)Cc2ccccc2)CC1` returned a cell count in [1] of 466. In addition, the inhibition in test [1] was 5.9% (inactive); in test [3], 18.9% (inactive); in test [8], -1.53% (inactive); in [9], 3.43% (inactive). Moreover, the inhibition of aggregation in test [2] was 2.7% (inactive). The nuclei count in [2] was found to be 101%; in [3] it was 112%. Also, the fluorescence slope in [4] is -0.326 (inactive). Also, the NADPH fluorescence slope in [5] is 3.1e-06 (inactive). Also, the slope in [6] is 0.00694 (inactive). Also, the call in [7] was inactive.

Consider `Cc1cccc(N2CCc3c2nc2ccccc2c3N)c1`, for which the cell count in [1] was determined as 731. In addition, the inhibition in [1] is -6.5% (inactive); in test [3], -54.5% (inactive); in test [8], 15.5% (inactive); in test [9], 31.6% (inactive). Moreover, the inhibition of aggregation in test [2] was -7.8% (inactive). Besides, the nuclei count was found to be 98% in [2] and 112% in test [3]. For the same molecule, in test [4], the fluorescence slope was -0.113 (active). For the same molecule, in test [5], the NADPH fluorescence slope was -9.7e-06 (inactive). In addition, the slope in test [6] is 0.00452 (inactive).

In turn, `C=CCN1C(=O)C2(C(C(=O)OCC)=C(N)Oc3c2c(=O)oc2ccccc32)c2ccccc21` (centres undefined) registered a cell count in test [1] of 679. The inhibition in test [1] was -7.1% (inactive); in [3] it was -41% (inactive); in test [8], 13.6% (inactive); in [9], 21.3% (inactive). Also, the inhibition of aggregation in test [2] is 10.1% (inactive). Further, the nuclei count in test [2] stood at 93.2%; in test [3] it was 91.1%. Moreover, the fluorescence slope in [4] is -0.467 (inactive). The NADPH fluorescence slope in [5] was -0.000107 (inactive). The slope in test [6] is 0.00519 (inactive). In addition, in [7], the call was inactive.

As for `COc1cc(/C=N/n2cnnc2)ccc1OC(=O)N(C)C`, the cell count in test [1] amounted to 615. Also, the inhibition is -19.9% (inactive) in test [1], -3.5% (inactive) in [3], 13% (inactive) in [8] and 20.9% (inactive) in [9]. Further, the inhibition of aggregation in test [2] was -14.7% (inactive). In addition, the nuclei count in test [2] stood at 114%; in test [3], 98.1%. The fluorescence slope is -0.436 (inactive) in test [4] and 0.0081 (inactive) in [10]. In addition, in test [5], the NADPH fluorescence slope is 3.1e-05 (inactive).

On to `Nc1ccccc1C(=O)OC1CSC1`, for which the cell count in test [1] came to 621. In addition, the inhibition in test [1] is -8.7% (inactive); in [3], -29.1% (inactive); in [8], 20.2% (inactive); in test [9], 15% (inactive). In addition, the inhibition of aggregation in [2] was -13.4% (inactive). For the same molecule, the nuclei count in test [2] was 102%; in test [3], 93.5%. Moreover, the fluorescence slope is -0.559 (inactive) in [4] and 0.00479 (inactive) in [10]. For the same molecule, the NADPH fluorescence slope in test [5] is -2.7e-06 (inactive).
